Compound activity: PubChem BioAssay, SRMLSC
This excerpt belongs to a sample that is enriched for hits.
HUVEC prolif 384 = human endothelial cell proliferation inhibition; HUVEC proliferation, CellTiter-Glo luminescence, 72 h; hits give low values; viability, % at 10 µM (by protocol); 86,000 tested, 1.1% active;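 active means viability at or below 30%; inactive means viability above 30%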
H69AR growth 86K = blocks growth of human H69AR lung tumor cells; viability, % at 10 µM; H69AR lung tumor viability, ATP luminescence, 72 h; hits give low values; 85,000 tested, 6% active; AID 598;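 active means viability at or below 40%; inactive means viability above 40%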;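 further: multidrug resistant small cell line overexpressing MRP-1 efflux transporter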
PTEN del growth = suppresses growth of cells with PTEN deletion. HCT116 PTEN-null viability, CellTiter-Glo, 60 h; hits give low values. viability, % at 10 µM. 140,000 tested, 1.2% active;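 active means viability at or below a set limit, 4 SD under the median of all tested compounds, cut at about 3.7% in these data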;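 further: PTEN knockout HCT116 line with beta catenin targeted HCT116 as companion control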
HCT116 bCat-KO = beta-catenin-lacking colon tumor cell growth suppression; HCT116 beta-catenin knockout viability, CellTiter-Glo, 60 h; hits give low values; viability, % at 10 µM; 140,000 tested, 1.5% active;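 active means viability at or under a set limit, the compound median less 4 SD, cut at about 6% in these data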
Lung fibro prol = blocks proliferation of human lung fibroblasts; 85,000 tested, 1.1% active; LL 47 human lung fibroblast viability, ATP luminescence; hits give low values; AID 719; viability, % at 10 µM;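 active means viability at or below 50% in the single dose screen; inactive means viability above 50%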;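 further: compound exposure lasted 72 h before the ATP readout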
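Signal: luminescent ATP detection, CellTiter-Glo; assay system: LL 47 human lung fibroblasts; input: 1,150 cells/well; incubation: overnight cell rest, 72 h compound treatment at 37 °C; measure: % viability versus median cells-only luminescence; medium: IMEM growth medium with 15% fetal bovine serum; dosing: compound addition at 0.1% DMSO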
A number is an active result.

For Cc1cc(=O)[nH]c(SCC(=O)Nc2ccccc2C#N)c1C#N the results were PTEN del growth inactive and HCT116 bCat-KO inactive.
`N=C1C(c2nc(-c3ccc(Cl)cc3)cs2)=C(O)CN1CCCN1CCOCC1` gave HUVEC prolif 384 10.0, H69AR growth 86K inactive, PTEN del growth inactive, HCT116 bCat-KO inactive and Lung fibro prol inactive.
CCn1c(C)nc([N+](=O)[O-])c1Sc1ccc(F)cc1 was read as PTEN del growth inactive and HCT116 bCat-KO inactive.
COc1ccc2c(=O)c3c(=O)n(Cc4ccco4)c(-c4ccc(C)cc4)nc3oc2c1 was read as HUVEC prolif 384 inactive, H69AR growth 86K inactive, PTEN del growth inactive, HCT116 bCat-KO inactive and Lung fibro prol inactive.
For Cc1ccc2c(c1)c1c(n2CC(O)Cn2c(C)nc3ccccc32)C(=O)CCC1 (centres undefined) the results were HUVEC prolif 384 inactive, H69AR growth 86K inactive, PTEN del growth inactive, HCT116 bCat-KO inactive and Lung fibro prol inactive.
`CC(C)C(=O)Nc1ccc(C(=O)NCc2cccnc2)cc1` gave HUVEC prolif 384 inactive, H69AR growth 86K 36, PTEN del growth inactive, HCT116 bCat-KO inactive and Lung fibro prol inactive.
Cc1cc(C)c2c(n1)nn1c(C)c(CCC(=O)NCc3ccco3)c(C)nc21 was read as HUVEC prolif 384 inactive, H69AR growth 86K inactive, PTEN del growth inactive, HCT116 bCat-KO inactive and Lung fibro prol inactive.
Screening O=C(Nc1nnc(-c2ccc(Cl)cc2)o1)c1nc2ccccc2s1 returned HUVEC prolif 384 inactive, H69AR growth 86K 17, PTEN del growth inactive, HCT116 bCat-KO inactive and Lung fibro prol inactive.
C=C(C)COc1ccc(-c2[nH]ncc2Oc2ccccc2OC)c(O)c1 was read as HUVEC prolif 384 inactive, H69AR growth 86K 1.5, PTEN del growth inactive, HCT116 bCat-KO inactive and Lung fibro prol inactive.
For CCC1(C)Cc2c(sc3c2c(=O)n(C)c2nnc(SCc4ccccc4)n32)CO1 (centres undefined) the results were HUVEC prolif 384 inactive, H69AR growth 86K 15, PTEN del growth inactive, HCT116 bCat-KO inactive and Lung fibro prol inactive.
Cc1cc(C)nc(N2CCN(c3ncnc4c3cnn4Cc3ccc(Cl)cc3Cl)CC2)n1 was read as HUVEC prolif 384 inactive and H69AR growth 86K 32.
`CCCCCCn1c(O)c(/C=C2\C=NN=C2c2ccccc2)sc1=S` gave PTEN del growth inactive and HCT116 bCat-KO inactive.
Screening O=C(Nc1nnc(COc2ccccc2)s1)C1CCN(S(=O)(=O)c2ccc(Cl)cc2)CC1 returned HUVEC prolif 384 inactive, H69AR growth 86K 33, PTEN del growth inactive, HCT116 bCat-KO inactive and Lung fibro prol inactive.
`CCn1c2ccccc2c2nnc(SCc3ccccc3)nc21` gave HUVEC prolif 384 inactive, H69AR growth 86K inactive, PTEN del growth inactive, HCT116 bCat-KO inactive and Lung fibro prol inactive.
`c1csc(-c2nc3c4ccccc4c4ccccc4c3[nH]2)c1` gave HUVEC prolif 384 inactive, H69AR growth 86K 29.6, PTEN del growth inactive, HCT116 bCat-KO inactive and Lung fibro prol inactive.
CSc1nc2ccc3nc(NC(=O)c4ccccc4)sc3c2s1 was read as HUVEC prolif 384 inactive, H69AR growth 86K 32, PTEN del growth inactive, HCT116 bCat-KO inactive and Lung fibro prol inactive.
For COc1cccc(-n2c(SCC(=O)NC3CCCC3)nnc2-c2ccco2)c1 the results were HUVEC prolif 384 inactive, H69AR growth 86K inactive, PTEN del growth inactive, HCT116 bCat-KO inactive and Lung fibro prol inactive.
For O=C(O)c1cc(-c2ccc3c(c2)OCO3)nc2ccccc12 the results were HUVEC prolif 384 inactive, H69AR growth 86K inactive, PTEN del growth inactive, HCT116 bCat-KO inactive and Lung fibro prol inactive.
O=C(COC(=O)c1n[nH]c2ccccc12)NC(=O)NC1CCCC1 was read as HUVEC prolif 384 inactive, H69AR growth 86K inactive, PTEN del growth inactive, HCT116 bCat-KO inactive and Lung fibro prol inactive.
COc1ccc(-n2c(N)c(C(=O)NCc3ccco3)c3nc4ccccc4nc32)c(OC)c1 was read as HUVEC prolif 384 inactive, H69AR growth 86K 32.5, PTEN del growth inactive, HCT116 bCat-KO inactive and Lung fibro prol inactive.
Screening COc1ccc(OC)c(N=c2ssnc2Cl)c1 returned PTEN del growth inactive and HCT116 bCat-KO inactive.
CCC(Sc1nnc2c3ccccc3n(CC)c2n1)C(=O)Nc1sc2c(c1C#N)CCCC2 (centres undefined) was read as PTEN del growth 1.4 and HCT116 bCat-KO 1.4.
For c1ccc(-c2csc(Nc3cccnc3)n2)nc1 the results were HUVEC prolif 384 inactive, H69AR growth 86K inactive, PTEN del growth inactive, HCT116 bCat-KO inactive and Lung fibro prol inactive.
For Cc1ccc(-c2nnn(CC(=O)N(c3ccc(F)cc3)C(C(=O)NC3CCCC3)c3ccco3)n2)o1 (centres undefined) the results were HUVEC prolif 384 inactive, H69AR growth 86K inactive, PTEN del growth inactive, HCT116 bCat-KO inactive and Lung fibro prol inactive.
For O=C(CSc1nnc(Cc2cccs2)n1C1CCCCC1)N1CCCc2ccccc21 the results were HUVEC prolif 384 inactive, H69AR growth 86K 34.5, PTEN del growth inactive, HCT116 bCat-KO inactive and Lung fibro prol inactive.
Cc1cccc(Nc2ncccc2C(=O)NCc2cccs2)c1C was read as PTEN del growth inactive and HCT116 bCat-KO inactive.
`Cc1c(C(=O)O)oc2c1C(O)CC(C)(C)C2` (centres undefined) gave HUVEC prolif 384 inactive, H69AR growth 86K inactive, PTEN del growth inactive, HCT116 bCat-KO inactive and Lung fibro prol inactive.
For O=C(N/N=C\c1ccccc1)c1sccc1-n1cccc1 the results were PTEN del growth inactive and HCT116 bCat-KO inactive.
c1ccc(-n2c(-c3ccncc3)nnc2-c2cccs2)cc1 was read as HUVEC prolif 384 inactive, H69AR growth 86K inactive, PTEN del growth inactive, HCT116 bCat-KO inactive and Lung fibro prol inactive.
`CCCCCCCCC[n+]1cccc2c3ccccc3ccc21` gave PTEN del growth 1.2 and HCT116 bCat-KO 1.2.
COc1ccc(N(C(=O)c2ccco2)S(=O)(=O)c2ccccc2)cc1 was read as PTEN del growth inactive and HCT116 bCat-KO inactive.
For CC1=NOC(=O)/C1=C\c1ccc(-c2ccc(Cl)cc2Cl)o1 the results were PTEN del growth inactive and HCT116 bCat-KO 4.7.
`O=C(c1cccc(Cl)c1)c1nn(-c2ccccc2)c(=O)cc1C(F)(F)F` gave PTEN del growth 1.1 and HCT116 bCat-KO 2.5.
Screening COc1cc(NC(=O)COC(=O)/C=C/c2c(C)nn(C3CCS(=O)(=O)C3)c2Cl)cc(OC)c1OC (centres undefined) returned PTEN del growth inactive and HCT116 bCat-KO inactive.
`O=C1C2=C(NC(=S)NC2c2ccc(Cl)cc2)NC(c2ccc(Cl)cc2)N1c1ccc(Cl)cc1` (centres undefined) gave HUVEC prolif 384 7.6, H69AR growth 86K 0.1, PTEN del growth inactive, HCT116 bCat-KO inactive and Lung fibro prol inactive.
COc1ccc(Cc2nnc(SCC(=O)N3CCc4ccccc4C3)o2)cc1 was read as HUVEC prolif 384 inactive, H69AR growth 86K inactive, PTEN del growth inactive, HCT116 bCat-KO inactive and Lung fibro prol inactive.
`CCOc1ccccc1C1CC(=O)NC2=C1C(=O)CCC2` (centres undefined) gave HUVEC prolif 384 inactive, H69AR growth 86K 23, PTEN del growth inactive, HCT116 bCat-KO inactive and Lung fibro prol inactive.
